M1 antag – human CHRM1 antagonism | P11229 | CHO-K1 hM1, Fluo-8 calcium fluorescence, ACh EC80 antagonist | inhibition, % at 3 µM | actives 1.3% (n = 360,000);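 active = percent inhibition above its own plate's cutoff, namely the mean of that plate's compound wells plus 3 SD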;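 also: peak over basal fluorescence ratio during 140 s after agonist addition; 0% = ACh EC80 plus DMSO and 100% = DMSO alone without agonist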
Target sequence (P11229 whole entry, looked up): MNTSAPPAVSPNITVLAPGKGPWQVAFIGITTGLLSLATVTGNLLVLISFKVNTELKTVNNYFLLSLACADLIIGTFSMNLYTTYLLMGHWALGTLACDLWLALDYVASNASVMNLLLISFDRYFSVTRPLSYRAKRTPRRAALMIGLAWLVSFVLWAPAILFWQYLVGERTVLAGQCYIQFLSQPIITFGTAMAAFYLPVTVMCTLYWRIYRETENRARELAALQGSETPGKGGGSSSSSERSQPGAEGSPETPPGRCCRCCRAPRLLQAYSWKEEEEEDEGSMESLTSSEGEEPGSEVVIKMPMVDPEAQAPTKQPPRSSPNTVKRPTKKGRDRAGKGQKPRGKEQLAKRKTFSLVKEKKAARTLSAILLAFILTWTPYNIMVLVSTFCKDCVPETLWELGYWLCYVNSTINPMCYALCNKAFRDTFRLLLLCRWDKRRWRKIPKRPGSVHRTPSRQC
CHRM1 PAM – human CHRM1 positive allosteric modulation | P11229 | CHO-K1 hM1, Fluo-8 calcium fluorescence, ACh EC20; 0% = ACh EC20, 100% = maximal ACh | activation, % at 3 µM | actives 0.088% (n = 360,000) | AID 588819; in the data active = activation above about 19%, passing the limit was not always enough
TAAR1 antag – antagonists of human TAAR1 | Q96RJ0 | CHO RD-HGA16 TAAR1, Fluo-8 calcium fluorescence, antagonist | inhibition, % at 3 µM | actives 1.5% (n = 360,000);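 active = inhibition above a per-plate cutoff, the mean inhibition of test compounds on that plate plus 3 SD, cut at about 49% in these data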;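 also: 0% = DMSO plus EC80 beta-PEA response and 100% = DMSO alone without agonist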
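Test system: hTAAR1-expressing CHO RD-HGA16 cells, Gα16-coupled; Probe or stimulus: EC80 β-phenethylamine stimulus; Compound dosing: single nominal final test compound concentration of 3 µM; Timing: 140 s kinetic read after compound, 140 s after agonist; Signal: Fluo-8 calcium-sensitive fluorescence; Measure: % inhibition of agonist calcium response; Controls: DMSO and EC80 PEA controls.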
M1 ag – agonists of human M1 muscarinic receptor; CHO-K1 hM1, Fluo-8 calcium fluorescence, agonist mode; 0% DMSO, 100% acetylcholine EC100; AID 588814; actives 0.33% (n = 360,000); activation, % at 3 µM;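 active = activation above the run's mean compound activation plus 3 SD, cut at about 16% in these data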;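 also: peak over basal fluorescence ratio within a 140 s kinetic read after compound addition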
TAAR1 agonist – human TAAR1 agonism; CHO RD-HGA16 TAAR1, Fluo-8 calcium fluorescence; vehicle wells 0%, saturating PEA agonist 100%; activation, % at 3 µM; actives 0.99% (n = 360,000); AID 624467;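 active = activation above the mean activation of all test compounds in the run plus 3 SD, cut at about 38% in these data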
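Assay system – CHO-derived RD-HGA16 cells with stable Gα16 and human TAAR1 · Compound dosing – one-point dosing at 3 µM (nominal) · Incubation – 17-24 h seeding, 75 min 37 °C dye, 30 min RT · Measured by – kinetic Fluo-8 calcium fluorescence · Control set – DMSO vehicle as 0%, PEA at EC100 as 100% · Repeats – single well for each compound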
* hit, by the source's call; x = not tested or not shown. Shown are actives, neighbours in structure and some others; about 3.4% of the full set was active somewhere.

SMILES	M1 antag	CHRM1 PAM	TAAR1 antag	M1 ag	TAAR1 agonist
O=C(Cn1nc(C(=O)O)c2ccccc2c1=O)Nc1cccc(S(=O)(=O)N2CCCCC2)c1	24.0*	-14.9	20.8	-0.6	15.3
Cc1ccc2c(c1)NC(=O)C(CC(=O)NCCN(CC(C)C)CC(C)C)O2 (stereo unspecified)	27.5*	-18.6	-36.5	-13.9	0.8
CCc1c(-c2cccc(F)c2)ncn1CCc1ccccc1OC	x	x	-20.4	x	6.2
Cc1nn(C(C)C)c(C)c1CN1CCCC(C(=O)c2cccc(OC(C)C)c2)C1 (stereo unspecified)	36.8*	-28.6	14.9	-10.2	2.2
CCOc1cc(N2CCOCC2)c(OCC)cc1NC(=O)c1cc(-c2ccco2)nc2ccccc12	26.9	-12.1	70.9*	2.9	15.3
Cc1ccc(C)c(NC(=O)C(c2ccccc2)N2CCN(CC(=O)N3CCOCC3)CC2)c1 (stereo unspecified)	-4.5	6.7	2.0	-0.9	14.6
Cc1cc2ccccc2n1CCNC(=O)C(C)(C)C	33.4*	-13.5	-24.6	-3.8	1.0
COCCN(CCOC)C(=O)[C@H](CCc1ccccc1)NC(=O)[C@H]1O[C@@H](n2cnc3c(N)ncnc32)[C@H](O)[C@@H]1O	x	x	-7.2	x	0.4
COC(=O)c1ccc(CN2CCC(Oc3cccc(C(=O)N4CCOCC4)c3)CC2)cc1	83.9*	-17.8	-12.1	18.5*	0.1
Nc1ccc(S(=O)(=O)Nc2nc(-c3ccccc3)cc(-c3ccccc3O)n2)cc1	-13.3	1.5	-12.3	20.3*	9.1
CC1(C(=O)NCc2ccccc2)CCC(=O)N1C1CC1 (stereo unspecified)	-20.8	16.0	-8.5	-3.8	0.8
NC(=O)c1c(NC(=O)c2ccccc2F)sc2c1CCC2	-6.3	2.1	x	0.9	x
Cc1cccc(OCCSc2nc3c([nH]2)c(=N)ncn3Cc2ccccc2)c1	-1.0	7.2	55.5*	4.4	19.3
COc1ccc(C(=O)c2sc(Nc3ccccc3)c(C(=O)Nc3ccc(OC)c(OC)c3)c2N)cc1	-6.8	-3.3	21.2	0.3	7.3
CN(C(=O)c1ccc(NC(=O)Cc2ccc([N+](=O)[O-])cc2)cc1)C1CCCC1	7.3	6.8	38.5	13.9	48.2*
CCOC(=O)C1CCCN(C(=S)Nc2ccc(Nc3ccccc3)cc2)C1 (stereo unspecified)	79.5*	-26.3	41.9	77.8*	43.7*
CC(=O)N(C)c1ccc(NC(=O)Nc2ccc(C)c(C)c2)cc1	26.8*	-18.2	58.5*	0.7	33.9
COc1ccccc1C(=O)NC(=S)Nc1ccc(N2CCN(C(=O)c3ccco3)CC2)cc1	-17.8	7.8	-4.4	-1.2	3.8
COc1ccccc1OCCn1nc2ccccc2c1OC	x	x	-0.6	x	7.3
COc1cc(N=c2c([N+](=O)[O-])nn(-c3ccc4c(c3)OCCO4)n2O)cc(OC)c1	-5.3	2.3	-18.0	-4.1	1.6
O=C(O)c1cc(Cl)ccc1-c1ccc(/C=C/c2cc(C(F)(F)F)[nH]c(=O)n2)o1	14.5	-14.7	8.7	11.3	67.2*
C[C@H](NC(=O)c1nc[nH]c1C(=O)N[C@@H](CCCCNC(=O)OC(C)(C)C)C(=O)OC(C)(C)C)C(=O)OCc1ccccc1	1.7	-0.8	16.1	-5.1	0.8
O=C(N/N=C/c1ccccn1)c1cc(-c2ccc3ccccc3c2)n[nH]1	9.6	-8.7	70.9*	-5.4	19.5
CCNC(=O)C1CCCN(Cc2ccc(C(=O)OCC)cc2)CC1 (stereo unspecified)	64.6*	-19.4	5.9	3.6	1.6
Nc1nc2c(ncn2[C@@H]2O[C@H](C(=O)NCCc3c[nH]c4ccccc34)[C@@H](O)[C@H]2O)c(=O)[nH]1	x	x	-17.5	x	5.0
SMILES	M1 antag	CHRM1 PAM	TAAR1 antag	M1 ag	TAAR1 agonist
COc1ccc(C2C(C#N)=C(SCC(=O)Nc3ccc(C)cc3)NC3=C2C(=O)CC(C)(C)C3)cc1 (stereo unspecified)	84.8*	-14.9	-13.3	21.1*	0.6
CCCCNC(=O)c1nc(C2CCN(S(=O)(=O)c3ccc(Cl)cc3)CC2)oc1-c1ccccc1	x	x	0.8	x	-0.1
CCC(=O)N1CCN(c2ccc(NC(=O)COc3cccc(C)c3C)cc2)CC1	15.9	-9.5	23.3	-4.7	14.3
O=C(O)[C@H](Cc1ccccc1)NC(=O)[C@H]1O[C@@H](n2ccc(=O)[nH]c2=O)[C@H](O)[C@@H]1O	x	x	4.2	x	2.5
Cc1csc(N/N=C/c2ccc(O)c([N+](=O)[O-])c2)n1	-7.3	10.2	3.7	-5.7	5.5
C=CC[C@H](CC(=O)N[C@H](CO)Cc1ccccc1)C(=O)N[C@H](COC(=O)[C@@H](CC=C)Cc1ccc(F)cc1)Cc1c[nH]c2ccccc12	3.4	4.4	x	0.0	x
C=CCNC(=O)c1c(N)n(-c2ccc3c(c2)OCO3)c2nc3ccccc3nc12	69.4*	-25.0	-8.2	-12.0	11.7
COc1ccc(S(=O)(=O)Nc2cc(Sc3ncn[nH]3)c(O)c3ccccc23)cc1	x	x	18.6	x	42.6*
Cc1ccc(-n2cc(-c3ccccc3)c3c(N4CCOCC4)ncnc32)cc1	43.0*	-12.3	54.2*	-2.7	6.3
COC(=O)C1=C(C)N(Cc2ccc(C(F)(F)F)cc2)C(=NCc2ccc(OC)cc2)NC1c1ccccc1 (stereo unspecified)	x	x	25.0	x	21.4
O=C1OC[C@@H]2CCCN2C(=O)[C@@H](CC(=O)N(CCO)Cc2ccccc2)C/C=C\CC[C@H]1Cc1ccc(F)cc1	9.1	-8.4	48.5	-6.3	16.1
Cc1ccc(/C=C/C(=O)NCCCN2CCN(CCCNC(=O)/C=C/c3ccc(C)cc3)CC2)cc1	-10.5	5.5	-4.7	-8.0	3.1
O=C(OCCC12CC3CC(CC(C3)C1)C2)c1ccc(NCc2cc(O)ccc2O)cc1	-10.7	35.3*	14.3	13.3	29.9
Cc1cc(C)nc(/N=C(\N)Nc2ccc(-c3ccccc3)cc2)n1	11.9	-15.7	64.0*	5.4	58.4*
CCNC(=O)N(C)c1c(CC)nc2ccc(C(=O)N3CCN(S(=O)(=O)CC)CC3)cn12	2.7	-0.4	-2.9	-2.5	2.8
CCc1c(-c2ccccc2F)ncn1CCc1ccccc1OC	x	x	13.8	x	9.6
Cc1ccc2nc(/C(C#N)=C\c3cc(O)ccc3[N+](=O)[O-])[nH]c2c1	1.7	6.4	8.9	-5.3	-1.2
Fc1ccc(-c2cnc3n2CCCCC3)cc1	38.9*	-18.5	9.0	-8.0	1.2
O=C(NCc1ccccc1)[C@@H]1CCCN1C(=O)[C@H]1CCCN1C(=O)c1cccc(F)c1	x	x	1.3	x	0.2
